# Screening data as filed in PubChem.
# Hits are enriched below; roughly 2.1% of the tested compounds scored in any of these assays.
# CXCR6 block = inhibitors of human CXCR6 receptor; 360,000 compounds, 0.36% hits; O00574; AID 602244; inhibition, % at 20 µM; CHO-K1 PathHunter CXCR6 beta-arrestin, luminescence; in the data active means inhibition above about 34%, passing the limit was not always enough;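 further: antagonist mode with CXCL16 agonist at 10 nM final; 0% = 10 nM CXCL16 with DMSO and 100% = unstimulated wells without agonist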
# EBI2 antag = antagonists of human EBI2 receptor; EBI2 beta-arrestin recruitment, luminescence, 7a,25-OHC stimulated; inhibition, % at 5 µM; 360,000 compounds, 0.81% hits; in the data active means inhibition above about 38%;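 further: enzyme fragment complementation signal reports receptor beta-arrestin coupling in cells; 0% = agonist plus DMSO wells and 100% = wells without agonist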
# APJ ag = activates the human apelin receptor APJ | CHO-K1 APJ PathHunter beta-arrestin, luminescence; 0% DMSO wells, 100% apelin | activation, % at 20 µM | 330,000 compounds, 0.11% hits | AID 2520;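 active means activation more than six SD over the plate average, tested at 20 µM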;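 further: 0% = DMSO alone and 100% = apelin-13 at 10 nM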
#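 Material: CHO-K1 APJ beta-arrestin complementation cell line; Input: cell density 1000 per well; Incubation: compound stimulation 90 min at 25 °C, detection 60 min; Signal: luminescence from split beta-galactosidase complementation, Galacton Star/Emerald II substrate; Controls: DMSO-only wells as negative, 10 nM Apelin-13 as positive control.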
# m5-HT2A agonist = activates the mouse 5-HT2A serotonin receptor. CHO-K1 mHTR2A beta-arrestin complementation, luminescence; percent of 30 µM serotonin response. activation, % at 7.6 µM. 360,000 compounds, 0.66% hits. AID 624169;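 active means activation above a run cutoff, the mean activation of all tested compounds plus 3 SD, cut at about 14% in these data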;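 further: 0% = plate median of compound wells and 100% = 30 µM serotonin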
# CCR6 antagonist = CCR6 (human) receptor antagonism. P51684. CHO-K1 CCR6 PathHunter beta-arrestin, luminescence, CCL20-stimulated. inhibition, % at 20 µM. 340,000 compounds, 0.49% hits;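 active means compounds whose inhibition of the agonist-driven luminescence signal at 20 µM reaches about 50%, limit read from the data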;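 further: cells stimulated with CCL20 at 14 nM final; plate controls were DMSO with CCL20 for no effect and DMSO without agonist for full effect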
# Target sequence (P51684 whole entry, looked up): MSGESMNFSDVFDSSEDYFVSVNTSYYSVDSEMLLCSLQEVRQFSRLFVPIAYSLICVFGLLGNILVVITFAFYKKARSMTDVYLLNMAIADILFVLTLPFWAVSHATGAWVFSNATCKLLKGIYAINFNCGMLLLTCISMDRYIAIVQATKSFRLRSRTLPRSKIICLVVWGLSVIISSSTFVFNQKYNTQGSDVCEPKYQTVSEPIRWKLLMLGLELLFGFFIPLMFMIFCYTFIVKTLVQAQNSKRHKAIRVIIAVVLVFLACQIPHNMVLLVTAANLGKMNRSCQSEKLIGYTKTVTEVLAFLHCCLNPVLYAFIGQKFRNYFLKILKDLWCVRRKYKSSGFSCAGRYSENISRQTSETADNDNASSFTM
# APJ antag = antagonists of human APJ apelin receptor | CHO-K1 APJ beta-arrestin complementation, luminescence | inhibition, % at 20 µM | 330,000 compounds, 0.32% hits;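 active means inhibition above about 40% at 20 µM, limit read from the data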;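 further: cells challenged with 10 nM apelin-13 agonist together with compound; plate controls were apelin-13 plus DMSO wells for no effect and DMSO wells lacking apelin-13 for full effect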
# * marks the source's active call; other numbers are inactive results; / = not tested or not shown.
SMILES,CXCR6 block,EBI2 antag,APJ ag,m5-HT2A agonist,CCR6 antagonist,APJ antag
C=C(C)C(=O)Oc1ccc(N=Nc2ccc(C)cc2)ccc1=O,65*,-6,/,2,92*,/
O=[N+]([O-])c1cc([N+](=O)[O-])c2cc3ccccc3nc2c1,41*,70*,-2,-7,45,16
CCN1/C(=C\C=C2\C(=O)N(c3ccccc3)C(=S)N2C)Sc2ccccc21,40*,25,/,-1,63*,/
CCOC(=O)C1=C(CSc2nccn2C)NC(=O)NC1c1cc(C)ccc1C (stereo unspecified),7,5,-4,0,5,-17
O=C(c1ccco1)N(Cc1cccc(Cl)c1)C1CCS(=O)(=O)C1 (stereo unspecified),1,-2,2,-3,23,-8
CCCCNCCOCCSc1ccc(Cl)cc1,4,15,-4,30*,3,12
COc1cc(/C=C2/CCC/C(=C\c3cc(O)c(OC)c(Cl)c3)C2=O)cc(Cl)c1O,26,24,-8,-5,74*,38
O=C(NC1CCCc2ccccc21)C1CCCN(S(=O)(=O)c2cnc[nH]2)C1 (stereo unspecified),-7,-5,-2,11,8,-8
Fc1cccc(NC(=S)NNc2c3ccccc3nc3ccccc23)c1,38,-3,/,0,56*,/
CN(C)c1nc(=NCc2cccs2)ss1,92*,23,/,-20,111*,/
Cc1ccc(C(=O)COC(=O)CCC(=O)Nc2cccc(Cl)c2)cc1[N+](=O)[O-],16,6,-11,4,53*,24
CCOC(=O)C1(Cc2ccc(OC)cc2)CCN(S(C)(=O)=O)CC1,7,4,-4,5,3,6
CCOC(=O)N1CCN(C(=O)CCc2ccc(S(=O)(=O)NCC(C)C)cc2)CC1,-11,-2,2,-3,-2,7
Cc1cc(/C=C\c2ccc3cc(N(C)C)ccc3[n+]2C)c(C)n1-c1ccccc1,22,-8,14,-7,51*,11
COCCn1c(=S)[nH]c2sc3c(c2c1=O)CCCC3,-14,-12,-3,3,9,10
O=C(CCC1CCCCC1)NCCN1C2=NC[C@H](Cc3ccccc3)N2C[C@H]1Cc1ccc(O)cc1,9,-6,-3,-12,21,25
Cn1c(CN2CCCCC2)nc2cc(NC(=O)c3ccccc3)ccc21,-11,1,-1,8,-11,6
CN(C)c1nc(N/N=C/c2ccccc2O)nc(Nc2ccc(F)cc2)n1,68*,34,-3,-19,71*,20
CCOC(=O)c1ccc(N/N=C/c2cc(Br)cc([N+](=O)[O-])c2O)cc1,52*,21,-6,-1,60*,19
CCOC(=O)CC1=C(C(=O)OCC)C(c2ccc(OC)cc2OC)C(C#N)=C(N)O1 (stereo unspecified),0,-3,2,-6,-24,14
O=C(CSc1nccn(-c2ccc(Br)cc2)c1=O)Nc1ccccc1F,-12,-8,0,3,12,-81
CCO[C@@H]1OC(C(=O)N2CCN(Cc3ccccc3)CC2)=C[C@H](c2ccc(C(F)(F)F)cc2)[C@H]1CCCO,28,17,-5,-4,29,3
CCOc1ccc(NC(=O)CCC(=O)NNC(=O)c2ccccc2Cl)cc1,-12,10,9,-10,0,28
CC1(C(=O)NS(=O)(=O)c2ccc(F)cc2F)CCN1C(=O)C/C=C/c1ccccc1 (stereo unspecified),0,0,/,9,/,/
CCCCNC(=O)C[C@@H]1C[C@@]2(C(=O)OC)CCCCC=C2N(Cc2cccc3ccccc23)C1=O,3,0,/,13,/,/
SMILES,CXCR6 block,EBI2 antag,APJ ag,m5-HT2A agonist,CCR6 antagonist,APJ antag
CN1CCN(C2=C(Cl)C(=O)C(c3cnc(N4CCCCC4)s3)=C(Cl)C2=O)CC1,30,-2,11,1,74*,11
Oc1ccc(N=Nc2nc(-c3ccccc3)c(-c3ccccc3)[nH]2)cc1,53*,42,-8,4,67*,54*
CCc1ccc(NC(=O)C(=O)NNC(=O)c2ccc(OC)cc2)cc1,0,-4,1,-2,6,7
CCC(CC)c1nnc(NC(=O)c2cc([N+](=O)[O-])ccc2N2CCCCC2)s1,16,11,-1,4,71*,18
C=CCNc1nc(NCc2cccc(OC)c2)c2sc(-c3ccccc3)cc2n1,18,57*,/,-2,/,/
CSCc1ccc(C(=O)NCc2ccccc2)cc1,-6,15,-2,-7,6,-9
CC(C)OC(=O)c1sc2nc(-c3ccccc3)ccc2c1N,-7,48*,1,-2,-12,7
O=C(c1ccco1)N1CCN(CC(O)COc2ccc3oc4ccccc4c3c2)CC1 (stereo unspecified),-2,-23,0,14*,0,-9
Cc1cccc(C(=O)OCC(=O)N2CCCC2=O)c1O,0,4,-4,-5,3,-12
C=CCNc1nnc(Cl)c2ccccc12,8,-2,-3,1,7,32
Cc1cccc(NS(=O)(=O)c2cc3c4c(c2)CCC(=O)N4CCC3)c1,-1,-4,-2,1,16,-44
Nc1c(C(=O)NC2CC2)sc2nc3c(c(-c4ccco4)c12)CC/C3=C/c1ccco1,24,-12,/,5,51*,/
CN(Cc1ccco1)c1ncnc2ccc(-c3ccoc3)cc12,6,-4,-3,-2,-1,10
CC(=O)C1=C(C)NC(=S)NC1c1cccc([N+](=O)[O-])c1 (stereo unspecified),0,6,-2,0,-2,-9
O=C1Nc2ccccc2C1=Nc1ccc(Cl)cc1,33,17,/,2,65*,/
CCOP(=O)(c1ccccc1)c1nc(-c2ccccc2C)oc1N1CCCCC1 (stereo unspecified),/,/,3,/,15,-4
CC(NC(C(=O)c1ccccc1)c1ccccc1)c1ccccc1 (stereo unspecified),37*,9,/,1,78*,/
CC(C)(C)c1cc(C(c2cccnc2)N2CCN(CCO)CC2)cc(C(C)(C)C)c1O (stereo unspecified),27,3,4,4,62*,23
CN(C)c1ccc(C=c2c3cc([N+](=O)[O-])ccc3n3c2cc(-c2ccccc2)[n+]3C)cc1,49*,14,/,-8,68*,/
Cc1cccc(N2CCN(S(=O)(=O)c3ccc4c(c3)CCN4C(=O)CCC(=O)O)CC2)c1C,2,-7,-3,18*,1,8
O=C(Nc1cccc(NC(=O)c2cc([N+](=O)[O-])ccc2Cl)n1)c1cc([N+](=O)[O-])ccc1Cl,-13,30,6,21*,14,-50
COC(=O)c1ccc(NC(=O)C2CCCN(S(=O)(=O)c3cnc[nH]3)C2)cc1 (stereo unspecified),1,-3,-1,17*,-1,-16
COc1ccc(-c2cc3nc(-c4ccccc4)cc(N4CCN(C(=O)c5ccsc5)CC4)n3n2)cc1,20,41,/,0,/,/
Cc1nn(C)cc1C(=O)Nc1ccc2c(c1)OCCO2,1,-3,-4,-3,-9,16
C/C(=N\Nc1ccc(C(=O)c2c(C)cc3ccccn23)cc1[N+](=O)[O-])c1ccc(O)cc1,47*,40,-5,1,41,17
